Our source for the IC50 values is ChEMBL document CHEMBL1142708, “Synthesis, characterization, and comparative in vitro cytotoxicity studies of platinum(II), palladium(II), and gold(III) methylsarcosinedithiocarbamate complexes” (J Med Chem, 2005).

For one assay, the system named is HL-60. In words: Concentration of the compound required to inhibit cell growth by 50% towards human HL60 tumor cell lines by the trypan blue dye exclusion test after 72 h. Format: functional, cell-based. Summed up: (§1)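 Cells were seeded in IMDM with 10% heat-inactivated FCS, penicillin/streptomycin and L-glutamine at 37 °C under 5% CO2, at 5.0 × 10^4 cells·mL-1 for HeLa and 2.0 × 10^5 cells·mL-1 for HL60. Compounds were taken from DMSO stocks into IMDM (final DMSO 0.1%). After 72 h, cells were stained for 2 min with 0.25% trypan blue plus 5% FCS, and viable cells were counted by phase-contrast microscopy. IC50 was taken as 50% growth inhibition versus control.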

In a further assay the test system is HeLa. In words: Concentration of the compound required to inhibit cell growth by 50% towards human HeLa tumor cell lines by the trypan blue dye exclusion test after 72 h. It is filed as functional, cell-based. In short, it runs like this: as §1

On to CISPLATIN, for which the figures for the IC50 in the assay on HL-60 and in the assay on HeLa were 1.7 µM and 1.2 µM, respectively.
The matching figures for [Au(MSDT)Br2]: 0.8 µM and 1.8 µM.
On the same counts, the results for [Au(MSDT)Cl2] are 0.9 µM and 1.7 µM.
On the same counts, the results for [Pd(MSDT)Br]n are 3.7 µM and 5 µM.
In the case of [Pd(MSDT)Cl]n, the IC50 in the assay on HL-60 was found to be 3.8 µM; in the assay with HeLa it was 6 µM.
Regarding [Pd(MSDTM)Br2], the IC50 in the assay with HL-60 and in the assay on HeLa was more than 15 µM in each case.
In the case of [Pt(MSDT)Br]n, the IC50 in the assay with HL-60 and in the assay on HeLa was more than 15 µM each time.
Regarding [Pt(MSDT)Cl]n, the IC50 with HL-60 and in the assay with HeLa was more than 15 µM in each case.
As to [Pt(MSDTM)Br2], the IC50 with HL-60 and in the assay on HeLa was more than 15 µM each time.

The term IC50 denotes the concentration that gives 50% inhibition.
